Values after ≈ are worked out from the molar mass of the structure shown.

Holding throughout (format): functional
Assay [1] has as its system Staphylococcus aureus. Put plainly: Antibacterial activity against tetracycline-susceptible Staphylococcus aureus ATCC 13709 Smith isolate SA100. The essentials: (§1)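 Broth microdilution MIC following CLSI methods in cation-adjusted Mueller Hinton broth, prepared fresh and held at 4 °C before testing. Defibrinated horse blood added to the medium where appropriate. Runs accepted when quality control ranges for comparator antibiotics and ATCC QC strains were met.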

The test system of assay [2] is Staphylococcus aureus. Put plainly: Antibacterial activity against tetracycline-resistant Staphylococcus aureus isolate SA161 expressing TetM gene. The gist of the method:
as §1

Assay [3] has as its system Staphylococcus aureus. Put plainly: Antibacterial activity against tetracycline-resistant Staphylococcus aureus isolate SA158 expressing TetK gene.
In assay [4] the test system is Streptococcus pneumoniae. Put plainly: Antibacterial activity against Streptococcus pneumoniae ATCC 49619 isolate 106. The essentials: (§2)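 MIC by broth microdilution in liquid medium per CLSI, in cation-adjusted Mueller Hinton broth made fresh and held at 4 °C before testing. Horse blood (defibrinated) added to the medium where appropriate. Runs were accepted only when the comparator antibiotics and ATCC QC strains fell within their recommended ranges.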

Assay [5] relates to Streptococcus pneumoniae. Put plainly: Antibacterial activity against tetracycline-resistant Streptococcus pneumoniae isolate 160 expressing tetM gene.
In assay [6] the test system is Escherichia coli. Put plainly: Antibacterial activity against Escherichia coli ATCC 25922 isolate 107. The gist of the method:
as §2

For assay [7], the system named is Escherichia coli. Put plainly: Antibacterial activity against Escherichia coli isolate EC155 expressing tetA gene. The gist of the method: as §2
Assay [8] has as its system Staphylococcus aureus. Put plainly: Antibacterial activity against Staphylococcus aureus ATCC 13709 infected in CD-1 mouse assessed as increase in survival at 3 mg/kg, iv administered as single dose 1 hr post infection measured after 48 hrs post infection. The essentials:
(§3)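 Mouse septicemia screen: S. aureus grown to log phase, diluted in 5% mucin to give 90% mortality within 48 h, inoculum 1.98 × 10⁶ CFU/mouse, 0.5 mL intraperitoneal into female CD-1 mice (18−20 g). Six mice per group. Single 30 mg/kg oral gavage or 3 mg/kg IV dose 1 h post infection. Infection controls received sterile water vehicle. Survival recorded at 48 h.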

The test system of assay [9] is Staphylococcus aureus. Put plainly: Antibacterial activity against Staphylococcus aureus ATCC 13709 infected in CD-1 mouse assessed as increase in survival at 30 mg/kg, po administered as single dose 1 hr post infection measured after 48 hrs post infection. The essentials: as §3
The test system of the next assay is Klebsiella pneumoniae. Put plainly: Antibacterial activity against Klebsiella pneumoniae ATCC 13883. The essentials: as §2
Assay [10] deals with Staphylococcus aureus. Put plainly: Antibacterial activity against Staphylococcus aureus ATCC 13709 infected in po dosed CD-1 mouse assessed as increase in survival administered as single dose 1 hr post infection measured after 48 hrs post infection. Particulars: ATCC 13709, po, read-out: PD50.

Take `CCN1CCC[C@H]1C(=O)Nc1cc(F)c2c(c1O)C(=O)C1=C(O)[C@]3(O)C(=O)C(C(N)=O)=C(O)[C@@H](N(C)C)[C@@H]3C[C@@H]1C2`: the minimal inhibitory concentration (MIC) (in general, the lowest concentration found to suppress growth) against Staphylococcus aureus [1] is 0.031 µg/mL (≈ 0.0541 µM); in the assay on Staphylococcus aureus [2] it was 0.13 µg/mL (≈ 0.227 µM); against Staphylococcus aureus [3], 0.031 µg/mL (≈ 0.0541 µM); in the assay with Streptococcus pneumoniae [4] it was at most 0.016 µg/mL; in the assay with Streptococcus pneumoniae [5], at most 0.016 µg/mL; in the assay on Escherichia coli [6] it was 0.13 µg/mL (≈ 0.227 µM). In addition, the MIC against Escherichia coli [7] was determined as 4 µg/mL (≈ 6.99 µM). Also, the survival at 3 mg/kg with Staphylococcus aureus [8] worked out at 67%. In addition, in the assay on Staphylococcus aureus [9], the survival at 30 mg/kg is 40%.

On to `CN(C)[C@@H]1C(O)=C(C(N)=O)C(=O)[C@@]2(O)C(O)=C3C(=O)c4c(O)c(NC(=O)[C@@H]5C[C@H](F)CN5C)cc(F)c4C[C@H]3C[C@@H]12`, for which the MIC was found to be 0.13 µg/mL (≈ 0.225 µM) in the assay with Staphylococcus aureus [1]; 0.5 µg/mL (≈ 0.867 µM) against Staphylococcus aureus [2]; 0.063 µg/mL (≈ 0.109 µM) against Staphylococcus aureus [3]; 0.016 µg/mL (≈ 0.0278 µM) in the assay with Streptococcus pneumoniae [4]; 0.016 µg/mL (≈ 0.0278 µM) in the assay with Streptococcus pneumoniae [5]; 2 µg/mL (≈ 3.47 µM) against Escherichia coli [6]. In addition, the MIC was over 32 µg/mL against Escherichia coli [7] and 16 µg/mL (≈ 27.8 µM) against Klebsiella pneumoniae. Besides, the survival at 3 mg/kg in the assay with Staphylococcus aureus [8] is 83%. Also, in the assay on Staphylococcus aureus [9], the survival at 30 mg/kg was 33%.

As for `CN(C)[C@@H]1C(O)=C(C(N)=O)C(=O)[C@@]2(O)C(O)=C3C(=O)c4c(O)c(NC(=O)c5ccccn5)cc(F)c4C[C@H]3C[C@@H]12`, the MIC in the assay with Staphylococcus aureus [1] is 0.13 µg/mL (≈ 0.235 µM); in the assay with Staphylococcus aureus [2] it was 0.13 µg/mL (≈ 0.235 µM); in the assay on Staphylococcus aureus [3], 0.13 µg/mL (≈ 0.235 µM); in the assay with Streptococcus pneumoniae [4], 4 µg/mL (≈ 7.24 µM); in the assay with Streptococcus pneumoniae [5], 8 µg/mL (≈ 14.5 µM); against Escherichia coli [6], over 32 µg/mL. The MIC in the assay on Escherichia coli [7] and in the assay with Klebsiella pneumoniae was over 32 µg/mL in each case. In the assay with Staphylococcus aureus [8], the survival at 3 mg/kg worked out at 0%. Further, the survival at 30 mg/kg with Staphylococcus aureus [9] stood at 0%. In the assay with Staphylococcus aureus [10], the ED50 was over 30 mg/kg.

In the case of `CN(C)c1cc(F)c2c(c1O)C(=O)C1=C(O)[C@]3(O)C(=O)C(C(N)=O)=C(O)[C@@H](N(C)C)[C@@H]3C[C@@H]1C2`, the MIC in the assay with Staphylococcus aureus [1] was 1 µg/mL (≈ 2.1 µM); against Staphylococcus aureus [2], 4 µg/mL (≈ 8.41 µM); against Staphylococcus aureus [3], 4 µg/mL (≈ 8.41 µM); in the assay on Streptococcus pneumoniae [4] it was 0.25 µg/mL (≈ 0.526 µM); in the assay on Streptococcus pneumoniae [5] it was 4 µg/mL (≈ 8.41 µM); in the assay with Escherichia coli [6], 4 µg/mL (≈ 8.41 µM). In addition, the minimum inhibitory concentration (MIC) amounted to 32 µg/mL (≈ 67.3 µM) against Escherichia coli [7] and 8 µg/mL (≈ 16.8 µM) in the assay with Klebsiella pneumoniae.

Regarding `CN(C)[C@@H]1C(O)=C(C(N)=O)C(=O)[C@@]2(O)C(O)=C3C(=O)c4c(O)c(NC(=O)c5ccn(C)n5)cc(F)c4C[C@H]3C[C@@H]12`, the MIC against Staphylococcus aureus [1] was 0.5 µg/mL (≈ 0.9 µM); against Staphylococcus aureus [2], 0.5 µg/mL (≈ 0.9 µM); in the assay on Staphylococcus aureus [3], 1 µg/mL (≈ 1.8 µM); against Streptococcus pneumoniae [4] it was 1 µg/mL (≈ 1.8 µM); against Streptococcus pneumoniae [5], 2 µg/mL (≈ 3.6 µM); in the assay with Escherichia coli [6] it was over 32 µg/mL. Besides, the MIC in the assay with Escherichia coli [7] and against Klebsiella pneumoniae was over 32 µg/mL in each case.

Regarding `CN(C)[C@@H]1C(O)=C(C(N)=O)C(=O)[C@@]2(O)C(O)=C3C(=O)c4c(O)c(NC(=O)c5nccs5)cc(F)c4C[C@H]3C[C@@H]12`, the MIC was 0.063 µg/mL (≈ 0.113 µM) against Staphylococcus aureus [1]; 0.13 µg/mL (≈ 0.233 µM) with Staphylococcus aureus [2]; 0.063 µg/mL (≈ 0.113 µM) in the assay with Staphylococcus aureus [3]; 2 µg/mL (≈ 3.58 µM) against Streptococcus pneumoniae [4]; 4 µg/mL (≈ 7.16 µM) with Streptococcus pneumoniae [5]; over 32 µg/mL in the assay with Escherichia coli [6]. The MIC in the assay with Escherichia coli [7] and with Klebsiella pneumoniae was over 32 µg/mL each time. Further, the survival at 3 mg/kg in the assay on Staphylococcus aureus [8] was found to be 17%. Moreover, the survival at 30 mg/kg with Staphylococcus aureus [9] turned out to be 0%.

On to `CN(C)[C@@H]1C(O)=C(C(N)=O)C(=O)[C@@]2(O)C(O)=C3C(=O)c4c(O)c(NC(=O)[C@@H]5CCN5)cc(F)c4C[C@H]3C[C@@H]12`, for which the MIC with Staphylococcus aureus [1] is 0.25 µg/mL (≈ 0.471 µM); against Staphylococcus aureus [2], 0.13 µg/mL (≈ 0.245 µM); in the assay on Staphylococcus aureus [3] it was 0.5 µg/mL (≈ 0.942 µM); in the assay with Streptococcus pneumoniae [4], 0.16 µg/mL (≈ 0.302 µM); with Streptococcus pneumoniae [5], 0.031 µg/mL (≈ 0.0584 µM); against Escherichia coli [6], 0.25 µg/mL (≈ 0.471 µM). In addition, the MIC in the assay on Escherichia coli [7] amounted to 16 µg/mL (≈ 30.2 µM); against Klebsiella pneumoniae, 1 µg/mL (≈ 1.88 µM).

For `CN(C)[C@@H]1C(O)=C(C(N)=O)C(=O)[C@@]2(O)C(O)=C3C(=O)c4c(O)c(NS(=O)(=O)c5ccccc5)cc(F)c4C[C@H]3C[C@@H]12`, the MIC against Staphylococcus aureus [1] was 0.5 µg/mL (≈ 0.851 µM); in the assay on Staphylococcus aureus [2], 1 µg/mL (≈ 1.7 µM); in the assay on Staphylococcus aureus [3], 0.5 µg/mL (≈ 0.851 µM); against Streptococcus pneumoniae [4], 0.25 µg/mL (≈ 0.425 µM); against Streptococcus pneumoniae [5], 0.25 µg/mL (≈ 0.425 µM); against Escherichia coli [6], 32 µg/mL (≈ 54.5 µM). In addition, the MIC in the assay on Escherichia coli [7] and in the assay on Klebsiella pneumoniae was over 32 µg/mL in each case.

Take `CN(C)[C@@H]1C(O)=C(C(N)=O)C(=O)[C@@]2(O)C(O)=C3C(=O)c4c(O)c(NS(=O)(=O)c5cccs5)cc(F)c4C[C@H]3C[C@@H]12`: the MIC in the assay with Staphylococcus aureus [1] was 0.5 µg/mL (≈ 0.842 µM); against Staphylococcus aureus [2] it was 1 µg/mL (≈ 1.68 µM); against Staphylococcus aureus [3] it was 0.5 µg/mL (≈ 0.842 µM); with Streptococcus pneumoniae [4], 0.25 µg/mL (≈ 0.421 µM); in the assay on Streptococcus pneumoniae [5], 1 µg/mL (≈ 1.68 µM); against Escherichia coli [6] it was over 32 µg/mL. Also, the MIC against Escherichia coli [7] and in the assay on Klebsiella pneumoniae was over 32 µg/mL throughout.
